Data published in ChEMBL document CHEMBL1671768, “In vitro activity of pyronaridine against multidrug-resistant Plasmodium falciparum and Plasmodium vivax” (Antimicrob Agents Chemother, 2010).

How the values were obtained:
Format in all cases: functional, organism-based
Plasmodium vivax [1] = assay: Antimalarial activity against Plasmodium vivax infected in human erythrocytes assessed as growth inhibition by microscopic analysis using giemsa staining
Summary of the method: (§1)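 P. vivax field isolates from Papuan patients, leukocyte-depleted on CF11, were placed in McCoy's 5A + 20% AB+ serum at 2% hematocrit. Plates held 11 two-fold drug dilutions, incubated in a candle jar at 37.5°C until >40% of control rings were mature schizonts. Giemsa thick films were read for schizonts (≥5 chromatin dots/200 parasites) relative to control. IC50 used an inhibitory sigmoid Emax model, accepting fits with Emax/E0 within 15%.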

Plasmodium vivax [2] = assay: Antimalarial activity against Plasmodium vivax trophozoites infected in human erythrocytes assessed as growth inhibition by microscopic analysis using giemsa staining; summary of the method: as §1
Plasmodium vivax [3] = assay: Antimalarial activity against Plasmodium vivax with >50% parasites at ring stage infected in human erythrocytes assessed as growth inhibition after 30 to 50 hrs by microscopic analysis using giemsa staining
Summary of the method: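 Post hoc subset of P. vivax isolates with >50% ring stage at enrollment and assay duration of 30–50 h. Culture was in McCoy's 5A + 20% AB+ serum, 2% hematocrit, 11 two-fold drug dilutions, candle jar, 37.5°C.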

Plasmodium falciparum [4] = assay: Antimalarial activity against Plasmodium falciparum at the ring stage infected in human erythrocytes assessed as growth inhibition by microscopic analysis using giemsa staining
Plasmodium falciparum [5] = assay: Antimalarial activity against Plasmodium falciparum trophozoites infected in human erythrocytes assessed as growth inhibition by microscopic analysis using giemsa staining
Summary of the method: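 Fresh field isolates from uncomplicated malaria patients in Papua, with leukocytes removed on CF11. Cells were kept at 2% hematocrit in RPMI 1640 + 10% AB+ human serum on predosed plates with 11 two-fold drug dilutions, in a candle jar at 37.5°C for 21–46 h. Harvest was when >40% of control rings reached schizont.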

Plasmodium falciparum [6] = assay: Antimalarial activity against Plasmodium falciparum infected in human erythrocytes assessed as growth inhibition by microscopic analysis using giemsa staining
Plasmodium vivax [7] = assay: Antimalarial activity against Plasmodium vivax at the ring stage infected in human erythrocytes assessed as growth inhibition by microscopic analysis using giemsa staining; summary of the method: as §1

Row | Structure (SMILES) | IC50 (Plasmodium vivax [1]) [nM] | IC50 (Plasmodium vivax [2]) [nM] | IC50 (Plasmodium vivax [3]) [nM] | IC50 (Plasmodium falciparum [4]) [nM] | IC50 (Plasmodium falciparum [5]) [nM] | IC50 (Plasmodium falciparum [6]) [nM] | IC50 (Plasmodium vivax [7]) [nM]
1 | CCN(CC)Cc1cc(Nc2ccnc3cc(Cl)ccc23)ccc1O | 14 | 25.2 | 12 | 8.1 | 12.6 | 5.7 | –
2 | Clc1ccc2c(N3CCN(CCCN4CCN(c5ccnc6cc(Cl)ccc56)CC4)CC3)ccnc2c1 [PIPERAQUINE] | 24.8 | 21.7 | 19.6 | 11.8 | 77.2 | 17.1 | 14
3 | OC(c1cc(C(F)(F)F)nc2c(C(F)(F)F)cccc12)C1CCCCN1 (stereo not given) [MEFLOQUINE] | 12.1 | – | 8 | – | 8.5 | – | 7.9
4 | C[C@H]1[C@H](OC(=O)CCC(=O)O)O[C@@H]2O[C@@]3(C)CC[C@H]4[C@H](C)CC[C@@H]1[C@@]24OO3 [ARTESUNATE] | 1.03 | – | 1.27 | – | – | 0.68 | –
5 | COc1ccc2nc3cc(Cl)ccc3c(Nc3cc(CN4CCCC4)c(O)c(CN4CCCC4)c3)c2n1 [PYRONARIDINE] | 2.58 | 4.7 | 2.4 | 1.6 | 8 | 1.92 | 2.5
6 | CCN(CC)CCCC(C)Nc1ccnc2cc(Cl)ccc12 (stereo not given) [CHLOROQUINE] | 142 | 2430 | – | – | – | – | 49.2
